HKDC1 inhibitor = HKDC1 (human) hexokinase inhibition; inhibition, % at 20 µM; 340,000 compounds, 0.16% hits; Q2TB90; recombinant HKDC1, G6PDH/diaphorase resazurin coupled fluorescence;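 active = inhibition above about 35% when tested at 20 µM, limit read from the data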;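 also: plate controls were DMSO wells with enzyme for no effect and DMSO wells lacking enzyme for full effect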
Target sequence (Q2TB90 whole entry, looked up): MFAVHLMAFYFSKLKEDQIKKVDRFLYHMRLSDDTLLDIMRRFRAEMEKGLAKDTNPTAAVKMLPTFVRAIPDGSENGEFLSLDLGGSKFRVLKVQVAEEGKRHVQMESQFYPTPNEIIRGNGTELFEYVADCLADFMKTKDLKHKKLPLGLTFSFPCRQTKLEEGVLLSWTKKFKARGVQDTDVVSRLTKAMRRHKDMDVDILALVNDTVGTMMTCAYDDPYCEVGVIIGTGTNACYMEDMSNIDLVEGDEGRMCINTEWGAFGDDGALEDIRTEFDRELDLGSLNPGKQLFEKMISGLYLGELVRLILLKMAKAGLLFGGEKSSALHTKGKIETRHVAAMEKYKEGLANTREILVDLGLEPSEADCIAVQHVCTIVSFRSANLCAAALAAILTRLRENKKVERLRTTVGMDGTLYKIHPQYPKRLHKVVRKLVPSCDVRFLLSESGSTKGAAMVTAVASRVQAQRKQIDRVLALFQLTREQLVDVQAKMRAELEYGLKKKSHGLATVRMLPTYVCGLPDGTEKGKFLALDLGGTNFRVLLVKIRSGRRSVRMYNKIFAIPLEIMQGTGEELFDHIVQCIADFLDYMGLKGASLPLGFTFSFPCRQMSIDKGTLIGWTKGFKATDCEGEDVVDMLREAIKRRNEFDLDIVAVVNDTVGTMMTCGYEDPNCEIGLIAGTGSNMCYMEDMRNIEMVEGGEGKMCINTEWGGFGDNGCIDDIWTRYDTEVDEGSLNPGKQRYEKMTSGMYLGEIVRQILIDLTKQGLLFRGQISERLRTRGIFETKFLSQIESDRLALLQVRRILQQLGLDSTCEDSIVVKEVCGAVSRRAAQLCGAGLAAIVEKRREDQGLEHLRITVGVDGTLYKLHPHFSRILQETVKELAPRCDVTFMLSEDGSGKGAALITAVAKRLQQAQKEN
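Test system: recombinant HKDC1 (HK5) hexokinase enzyme, produced in-house / Doses: 20 µM test compound, 1% DMSO / Timing: 90 min, room temperature / Detection: G6PDH/diaphorase-coupled fluorescence, 1 mM NADP, 100 µM resazurin, 525/613 nm / Control set: DMSO wells with and without enzyme mix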
Diaphorase act = diaphorase activation or chemical reduction counter-screen. 190,000 compounds, 0.005% hits. activation factor at 20 µM. Diaphorase/resazurin coupled assay, resorufin fluorescence, 16 min; stronger effect = higher value; 1 = vehicle wells, 0 = NADH-free wells;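 active = diaphorase activity raised at least twofold by the compound at 20 µM; inactive = activation factor below 2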
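Material: purified diaphorase enzyme from Clostridium kluyveri; Also added: 0.114 mM NADH and 0.1 mM resazurin, final amounts; Doses: single compound dose of 20 µM, 1% DMSO final; Times: 16 min enzyme reaction, ambient temperature; Detection: resorufin fluorescence, excitation 544 nm, emission 590 nm; Measure: increased resorufin signal from activators or reducing compounds.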
Diaphorase inh = counter-screen for diaphorase-based assays: diaphorase inhibitors and chemical oxidizers. diaphorase resazurin-to-resorufin fluorescence, NADH, 16 min; bacterial (C. kluyveri) enzyme, not human. inhibition, % at 20 µM. 190,000 compounds, 0.69% hits. AID 1217;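 active = primary screen inhibition at 20 µM above a set limit, cut at about 50% in these data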;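 also: plate controls were DMSO with full reaction for no effect and wells lacking NADH for full effect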
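Detection: fluorescence of resorufin formed from resazurin, Ex 544/Em 590 nm; test system: Clostridium kluyveri diaphorase enzyme; amount: 0.14 U/mL diaphorase, enzyme working solution; times: 16-min room-temperature incubation before reading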
PfG6PD inh = PfG6PD (Plasmodium falciparum) enzyme inhibition. PfGluPho enzyme, NADPH resazurin-diaphorase fluorescence. inhibition, % at 20 µM. 350,000 compounds, 0.78% hits. AID 504690;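 active = inhibition reaching at least a set limit at 20 µM in the primary screen, cut at about 59% in these data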;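 also: 0% = DMSO wells with substrate and 100% = DMSO wells lacking glucose-6-phosphate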
G6PDH counter = counter-screen for G6PDH assay hits: L. mesenteroides G6PDH inhibition | inhibition, % at 5 µM | Purified L. mesenteroides G6PDH, diaphorase/resazurin coupled fluorescence, 45 min | AID 1020 | 200,000 compounds, 0.12% hits; in the data active = inhibition above about 50%
HKDC1 act conf = HKDC1 (human) activation, single-dose confirmed. AID 504708. 740 compounds, 14% hits. shares compounds with HKDC1 inhibitor. recombinant HKDC1, G6PDH/diaphorase resazurin fluorescence; stronger effect = lower value. inhibition, % at 20 µM;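 active = inhibition at or below a set negative limit, negative inhibition meaning the enzyme was activated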
The depositor's hits bear a star; . = no result given. The list is not random: actives were taken first. Their share in the collection is about 1.3%.

SMILES	HKDC1 inhibitor	Diaphorase act	Diaphorase inh	PfG6PD inh	G6PDH counter	HKDC1 act conf
COc1cc(/C=C2\SC(=Nc3ccccc3)N(CCc3c[nH]c4ccccc34)C2=O)ccc1OC(C)C(=O)O (stereo not drawn)	3	0.8	18	-21	1	.
Cn1cnc([N+](=O)[O-])c1Sc1ccc(Br)cc1	-58	0.9	6	-7	-3	-7
Cn1c(SCC(=O)NCCc2ccccc2)ncc(C(=O)Nc2ccc(F)cc2)c1=O	1	.	.	9	.	.
CCN(C(=O)Cc1c(C(=O)O)n(CC)c2ccccc12)c1cccc(C(F)(F)F)c1	-2	.	.	1	.	.
Cc1c(C(=O)Nc2ccccc2)cn2c(nc3ccccc32)c1C#N	7	0.9	12	-11	16	.
CCCc1nc2c(c(=O)c3ccccc3n2C)c(=O)n1-c1ccc(F)cc1	51*	0.2	78*	48	1	58
CCOC(=O)c1cc2c(=Cc3ccc(N(C)C)cc3)c3ccccc3n2[n+]1C	37*	.	.	50	.	-8
Cc1ccccc1N=Cc1ccc[nH]1	-3	.	.	-6	.	.
COc1ccc(N(C(=O)CCl)C(C(=O)NCCc2ccccc2)c2cccs2)cc1Cl (stereo not drawn)	32	1	4	-1	0	21
CCOc1ccc2nc3cc(N=Nc4ccc(N)nc4N)ccc3c(N)c2c1	37*	.	.	58	.	-31
CC(=NNC(=S)N1CCN(C2CCCCCC2)CC1)c1ccccn1	-42	.	.	42	.	-40*
Cc1cccc(OCC(=O)NCC(=O)N/N=C/c2cccs2)c1	-8	0.9	10	25	15	.
N=C1/C(=C/c2coc3ccccc3c2=O)C(=O)N=C2SC(c3ccco3)=NN12	38*	.	.	15	.	-9
COc1ccc(S(=O)(=O)Nc2ccc(O)c3ccccc23)cc1	46*	0.9	8	40	31	51
O=C1CSC(=S)N1Nc1ccccc1	-44	.	.	26	.	-17
COc1ccc(C2=CN(Cc3ccccc3)CCC2=O)cc1	4	.	.	-12	.	.
CCc1ccc2c(c1)C(NC(C)=O)C(=O)N2CCN1CCOCC1 (stereo not drawn)	80*	.	.	20	.	57
N=C1N(/N=C/c2ccccc2)C(=Nc2ccccc2)C(=S)N1c1ccccc1	-49	0.8	16	17	8	-32
CC1CCCN(C(=O)COC(=O)c2cc([N+](=O)[O-])ccc2N2CCOCC2)C1 (stereo not drawn)	41*	.	.	12	.	-20
CC(=O)Nc1nc2[nH]ccc2c(=O)[nH]1	.	.	.	6	.	.
O=C1C=C(Nc2ccc(F)cc2)c2ccccc2C1=O	42*	.	.	8	.	4
COc1ccc(-n2c(SCC(=O)Nc3cc(C)on3)nc3c(c2=O)SC(C)C3)cc1 (stereo not drawn)	.	.	.	6	.	.
O=C(NC(=S)Nc1ccc(S(=O)(=O)Nc2nccs2)cc1)c1ccc(Br)o1	-3	0.9	15	-42	10	.
COc1ccccc1C1=NNC(=Nc2cccc(S(=O)(=O)N(C)C)c2)SC1	-202	1	-3	41	1	-177*
C[C@@H]1CN([C@H](C)CO)C(=O)c2cc(-c3ccc(C(=O)N(C)C)cc3)cnc2O[C@@H]1CN(C)C(=O)c1cccnc1	.	.	.	4	.	.
SMILES	HKDC1 inhibitor	Diaphorase act	Diaphorase inh	PfG6PD inh	G6PDH counter	HKDC1 act conf
CCN(CC)Cc1cc(O)c(CN(CC)CC)cc1O	47*	0.5	53*	76*	57*	41
Cn1c(N)c(C(=O)COC(=O)c2cc(S(=O)(=O)NCc3ccccc3)ccc2O)c(=O)n(C)c1=O	4	.	.	23	.	.
S=C(NN=C(c1ccccc1)c1ccccn1)N(Cc1ccccn1)Cc1ccccn1	-46	.	.	47	.	-59*
O=c1oc2ccccc2cc1-c1ccccc1	-11	0.9	10	-10	6	.
CCN1C[C@@H]2[C@@H]3C(=O)N(C)C(=O)[C@@H]3[C@](Cc3ccccc3)(C1=O)N2C(=O)c1ccc(Cl)c(Cl)c1	-2	.	.	-2	.	.
Nn1c(SCC(=O)NC2CCS(=O)(=O)C2)nc2scc(-c3ccccc3)c2c1=O (stereo not drawn)	-4	.	.	-9	.	.
CCOC(=O)N1C/C(=C\c2ccccc2)C(=O)/C(=C/c2ccccc2)C1	33	.	.	31	.	11
COc1ccc(Nc2nc3ccccc3n2C)cc1	-3	.	.	6	.	.
Cc1ccc(-n2c(C)cc(/C=N/NC(=O)CC3(C)OCCO3)c2C)c(C)c1	5	0.9	10	8	4	.
Cc1onc(C(=O)Nc2ccc(OC(F)(F)F)cc2)c1[N+](=O)[O-]	79*	.	.	12	.	-15
c1ccc2oc(C3=NNC(=NC4CC4)SC3)cc2c1	-47	0.8	19	23	-4	-24
Cc1cc2c(=Cc3ccc(N(C)C)cc3)c3ccccc3n2[n+]1C	-4	.	.	27	.	.
CC(=O)N=Cc1c(C)c(C#N)c(=O)n(C)c1O	-3	0.7	29	39	8	.
Cc1ccc2oc(=O)c3cnn(CC(=O)N4CCc5ccccc5C4)c3c2c1	-40	0.7	31	-49	-9	-51*
COCCN(C(=O)COC(=O)c1cc2c(s1)CCC2)c1c(N)n(Cc2ccccc2)c(=O)[nH]c1=O	35*	.	.	8	.	16
CCOC(=O)c1c(C)sc2c1N(C(=O)CCl)c1cc(Cl)ccc1S2	45*	0.6	40	12	3	22
CCOC(=O)N1C2c3ccccc3C(c3ccccc32)N1C(=O)OCC	-10	.	.	-2	.	.
Cc1ccc(NC(=O)c2ccc(-n3cncn3)c([N+](=O)[O-])c2)cc1	-3	1	3	49	-15	.
COc1ccc(CCN2C(=O)NC(NS(=O)(=O)c3ccccc3)(C(F)(F)F)C2=O)cc1OC (stereo not drawn)	-7	.	.	9	.	.
CSc1nc(N)nc2c1ncn2CC(=O)N[C@H](C)c1cccc2ccccc12	-55	.	.	-67	.	-74*
O=C(O)c1cc(O)c2c(c1)[C@@H]([C@H]1c3cc(C(=O)O)cc(O)c3C(=O)c3c(O[C@@H]4O[C@H](CO)[C@@H](O)[C@H](O)[C@H]4O)cccc31)c1cccc(O[C@@H]3O[C@H](CO)[C@@H](O)[C@H](O)[C@H]3O)c1C2=O	80*	.	.	30	.	34
CC(=O)C1(O)C(C)CC2C3CC(F)C4(O)CC(O)CCC4(C)C3CCC21C (stereo not drawn)	-4	.	.	-11	.	.
Cc1cc(C(=O)OCC(=O)N2CCC(C)CC2)c2ccccc2n1	-1	.	.	0	.	.
Cc1ccc(S(=O)(=O)N(C(=O)c2ccco2)c2cc3sc(=O)oc3c3ccccc23)cc1	37*	0.5	48	54	4	-5
COc1cccc(N(C(=O)CCl)C(C(=O)NCCc2ccccc2)c2cccs2)c1 (stereo not drawn)	16	1	0	1	-8	.
COc1ccc(OC)c(-n2c(-c3cc(-c4ccc(F)cc4)n[nH]3)n[nH]c2=S)c1	-3	0.7	28	40	-6	.
